Laboratory results as given in the RNAGym collection of RNA variant scans (doi:10.1126/science.aae0568).
Variants at the floor of the assay were thinned out.

B1: tRNA (parent)
chain: GUUCCGUUGGCGUAAUGGUAACGCGUCUCCCUCCUAAGGAGAAGACUGCGGGUUCGAGUCCCGUACGGAACG

Variants of: B1
Assay: yeast fitness relative to wild type (ratio to wild type); higher = fitter; tRNA-Arg(CCU), competitive growth, 37 C, YPD
Procedure, shortened: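 For this measurement, the tRNA-Arg(CCU) gene was varied by chemical synthesis at a 3% per-site mutation rate across 69 sites, and each variant was placed at the native genomic locus in Saccharomyces cerevisiae. The pooled strains went through a 24-hour competition in YPD at 37°C in six parallel replicates, with amplicons from start and end populations read by 100-nucleotide paired-end sequencing. Darwinian fitness relative to wild type followed from the change in each genotype's frequency. Genotypes needed ≥ 100 starting reads, and estimates < 0.5 were set to 0.5.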

Variant	yeast fitness
GAUCCGUUGGCGUAAUGGUAACGCGUCUCCCUCCUAAGGAGAAGACUGCGGGUUCGAGUCCCGUACGGUACG	0.874
GAUCCGUUGGCGUAAUGGUAACGCGUCUCCCUCCUAAGGAGAAGACUGCGGGUUCGAGUCCCGUACGGCACG	0.959
GAUGCGUUGGCGUAAUGGUAACGCGUCUCCCUCCUAAGGAGAAGACUGCGGGUUAGAGUCCCGUACGGAACG	0.57
GAUCCGUUGGCGUAAUGGUAACGCGUCUCCCUCCUAUGGAGAAGACUGCGGGUUCGAGUCCCGUACGGAACG	0.689
GAUCCGUUGGCGUAAUGGUAACGCGUCUCCCUCCUACGGAGAAGACUGCGGGUUCGAGUCCCGUACGGAACG	0.833
GAUACGUUGGCGUAAUGGUAACGCGUCUCCCUCCUAAGGAGAAGAGUGCGGAUUCGAGUCCCGUACGGAACG	≤ 0.5
GAUCAGUUGGCGUAAUGGUAACGCGUCUCCCUCCUAAGGAGAAGACUGCGGCUUCGAGUCCCGUACGGAACG	≤ 0.5
GAUCAGUUGGCGUAAUGGUAAGGUGUCUCCCUCCUAAGGAGAAGACUGCCGGUUCGAGUCCCGUACGGAACG	≤ 0.5
GAUUCGUGGGCGUAAUGGUAACGCGUCUCCAUCCUAAGGAGAACACUGCGGGUUCGAGUCCCGUGCGGAACG	≤ 0.5
GAUCAGUUGGCGUAAUGGUAACGCGUCUCCCUCCUAAGGAACAGACUGCCGGUUCGAGUCCCGUACGGAGCG	≤ 0.5
GAUCCGUUGGCGUAAUGGUAACGCGUCUCCCUCCUAAGGAGAAGGCUGCGGGUUCGAGUCCCGUACGGAACG	1.09
GAUCCGUUGGCGUAAUGGUAACGCGUCUCCCUCCUAAGGAGAAGUCUGCGGGUUCGAGUCCCGUACGGAACG	0.863
GAUCCGUUGGGGUAAUGGUAACGCGUCUCCCUCCUAAGGAGUAGACUGCGGGUUCGAGUCCCGUACGGAACG	≤ 0.5
GAUUCGUUGGCGUAAUGGUAACGCGUCACUCUCCUAAGGAGAAGACUGCGGGUUCGAGUCCCGUACGGAACG	0.56
GAUCCGUUGGGGUAAUGGUAACGCGUGUCCCUCCUAAGGAGAAGACUGCGGGUACGAGUCCCGUACGGAACG	≤ 0.5
GAUCGGUUGGCGUAAUGGUAACGCGUCUCCCUCCUAAGGAGAAGACUGCGGGUUCGAGUCCCCUACCGUACG	≤ 0.5
GAUCCGUUGGCGUAAUGGUAACGCGUCUCCCUCCUAAGGGGAAGACUGCGGGUUCGAGUCCCGUACGGUACG	0.553
GAUCCGUUGGGGUAAUGGUAACGCGUCUCCCUCUUAAGGAGUAGACUGGGGGUUCGAGUCCCGUACGGAACG	0.788
GAUCCGUUGGCGUAAUGGUAACGCGUCUCCCUCCUAAGGAGUAGACUGCGGGUUCGAGUCCCGUACCGAACG	≤ 0.5

Variant	yeast fitness
GAUCUGUUGGCGUAAUGGUAACGCGUCUCCCUCCUAAGGAGGAGAGUGCGGGUUCCAGUCACGUACGGAACG	≤ 0.5
GAUCGGUUGGCGUAAUCGUAACGCGUCUCCCUCCUAAGGAGAAGACUGCGGGUUCCGGUCCCGUACGUAACG	0.558
GAUCCGUUGGCGUAAUGGUAACGCGUCUCCCUCCUAAGGAGAUGACUGCGGGUUCGCGUCUCGUACGGAACG	0.578
GAUCUGUUGGCGUAAUGGUAACGCGUCUGCCUCCUAUGGAGAAGACUGCGGGUUCGAGUCCCGUGCGGAACG	≤ 0.5
GAUCCGUUGGAGUAAUGGUAACGCGUCUCCCUCCUAACGAGAAGACUGCGGGUUCGAGUACCGUAUGGAACG	≤ 0.5
GAUCAGUUGGCGUAAUGGUACCGCGUCUCCCUCCUAAGGAGAAGACUGCGGGUUCGAGUCCCGUACGGAACG	≤ 0.5
GAUCCGUUGGAGUAAUGGUAACGCGUCUCCCUCCUAAGGAGAAGAUUGUGGGUUCGAGUCCCGUACGGAACG	≤ 0.5
GAUCGGUUGGCGUAAUGGUAACGCGUCUCCCUCCUAAGGAGAAGACUGCGGGUUCGAGUCCCGUACGGAACG	0.728
GAUCUGUUGGCGUAAUGGUAACGCGUCUCCCUCCUAAGGAGAAGACUGCGGGUUCGAGUCCCGUACGGAACG	0.906
GAUCGGUUGGCGUAAUGGUAACGCGUCUCCCUCCUAAGGAGAAGACUGCGGGUUCGAGUCCCGAACGGAACG	≤ 0.5
GAUCCGUUGGGGUAAUGGUAACGCGUCUCCGUCCUAAGGAGAAGACUGCGGGUUCGAGUCCCGUACGGAACG	0.6
GAUCUGUUGGCGUAAUGGUAACGCGUCUCCCUCCUAAGGAGAAGACUGCGGGUUCGAGUCCCGUUCGGUACG	0.614
GAUCAGUUGGCGUAAUGGUAACGCGUCUCCCUCCUAAGGAGAAGACUGCGGGUUCGAGUCCCGUAUGGAACG	≤ 0.5
GAUCUGUUGGCGUAAUGGUAACGCGUCUCCCUCCUAAGCAGAAGACUGCGGGUUCGAGUACCGUACGGAACG	0.541
GAUACGUUGGCGCAAUGGUAACGCGUCUCCAUCCUAAGGAGAAGACUGGGGGUUCGGGUCCCGUACGGAACG	≤ 0.5
GAUUCGUGGGCGUAAUGGUAACGCGUCUCCCUCCUAAGGAGAAGACUGCGGGUUGGAGUCCCGUACGGAACG	0.513
GAUCAGUUGGCGUAACGGUAACGCGUCUCACUCCUAAGGAGAAGACUGCGGGUUCGAGUCCCGUACGGAACG	≤ 0.5
GAUCCGUUGGCGUAAUGGUAACGCGUCUCCCUCCUAAGGGGAUGCCUGCGGGUUCGGGUCCCGUCCGGAACG	≤ 0.5
GAUCGGUUGGCGUAAUGGUAACGCGUCUCCCUCCUAAGGGGAAGACUGCGGGUUCGAGUCCCGUACGGAACG	0.564
